In ChEMBL document CHEMBL4831483, “Discovery and optimization of 2-((1H-indol-3-yl)thio)-N-benzyl-acetamides as novel SARS-CoV-2 RdRp inhibitors” (Eur J Med Chem, 2021):

Assays:
[1] = target: T1, Replicase polyprotein 1ab (Severe acute respiratory syndrome coronavirus 2, UniProt P0DTD1); assay: (§1) Inhibition of SARS-CoV-2 RdRp transfected in human HEK293T cells cotransfected with Cov-Gluc by Gaussia luciferase reporter gene method; type: cell-based
Method in brief: (§2)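 HEK293T cells were co-transfected with CoV-Gluc reporter plus C-terminally flag-tagged codon-optimized nsp12, nsp7 and nsp8 plasmids (1:10:30:30). After 12 h, cells were re-seeded in 96-well plates at 10^4/well and treated with serially diluted compound. Gaussia luciferase activity in supernatants gave dose-response IC50. Triplicate assays, mean ± SD.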

[2] = test system: HEK-293T; assay: (§3) Cytotoxicity against human HEK293T cells assessed as reduction in cell viability incubated for 24 hrs by CCK8 assay; type: cell-based; conditions: hek-293t, 24 h
Method in brief: (§4)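 HEK293T cells in 96-well plates were exposed to compound at 0.78–100 μM for 24 h. CCK-8 reagent was then added for 1 h at 37 °C and OD450 read. Viability was normalised to DMSO-only cells to give CC50. Triplicate assays, mean ± SD.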

[3] = target: Replicase polyprotein 1ab (Severe acute respiratory syndrome coronavirus 2) (UniProt P0DTD1); assay: as §1; type: cell-based; method in brief: as §2
[4] = target: T1, Replicase polyprotein 1ab; assay: Inhibition of SARS-CoV-2 RdRp transfected in human HEK293T cells cotransfected nsp12 along with nsp14 and nsp10; type: cell-based
Method in brief: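 HEK293T cell-based Gaussia luciferase RdRp reporter assay. Cells were co-transfected with CoV-Gluc, nsp12, nsp7, nsp8, nsp10 and nsp14 plasmids (1:10:30:30:25:25) so that the nsp14/nsp10 exoribonuclease was present. Gluc activity was measured after compound treatment.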

[5] = target: T1, Replicase polyprotein 1ab; assay: Inhibition of SARS-CoV-2 RdRp transfected in human HEK293T cells cotransfected nsp12; type: cell-based; method in brief: as §2
[6] = target: Replicase polyprotein 1ab (Severe acute respiratory syndrome coronavirus 2) (UniProt P0DTD1); assay: Inhibition of SARS-CoV-2 RdRp transfected in HEK293T cells cotransfected with CoV-Gluc assessed as decrease in plus and minus strand-Gluc RNA levels incubated for 24 hrs by qRT-PCR analysis; type: cell-based; conditions: dose 5-10 µM
Method in brief: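 HEK293T cells were transfected with CoV-Gluc, nsp12, nsp7 and nsp8 plasmids (1:10:30:30). At 6 h post-transfection, medium was replaced with fresh medium containing compound, and cells were cultured a further 24 h. Total cellular RNA was extracted and CoV-Gluc RNA quantified by real-time qRT-PCR.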

[7] = test system: HEK293T; assay: Ratio of IC50 for inhibition of SARS-CoV-2 RdRp transfected in human HEK293T cells cotransfected nsp12 along with nsp14/nsp10 to IC50 for inhibition of SARS-CoV-2 RdRp transfected in human HEK293T cells cotransfected with nsp12; type: cell-based; conditions: Severe acute respiratory syndrome coronavirus 2
[8] = test system: Human coronavirus OC43; assay: Antiviral activity against HCoV-OC43 infected in HCT-8 cells assessed as reduction in viral replication treated 1 hr post infection and measured after 120 hrs post infection by MTS cell proliferation colorimetric assay; type: functional, cell-based
Method in brief: (§5)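 HCT-8 cells infected with HCoV-OC43 at MOI 0.1, and LLC-MK2 cells infected with HCoV-NL63 strain Amsterdam I at MOI 0.01. Serial compound dilutions were added 1 h post-infection in 2% FBS. Incubation was 120 h at 33 °C in 5% CO2. MTS reagent was then added for 3 h at 37 °C and absorbance read at 490 nm.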

[9] = Antiviral activity against HCoV-NL63 infected in LLC-MK2 cells assessed as reduction in viral replication treated 1 hr post infection and measured after 120 hrs post infection by MTS cell proliferation colorimetric assay; type: functional, cell-based; conditions: Human coronavirus NL63, LLC-MK2; method in brief: as §5
[10] = as §3; type: cell-based, HEK-293T; conditions: HEK293T cells; method in brief: as §4

| Compound | IC50 ([1]; read-out: IC50) | CC50 [2] | also measured |
| --- | --- | --- | --- |
| Cn1cc(SCC(=O)N(Cc2ccccc2)Cc2ccccc2)c2ccccc21 | 12.3 µM | 91.2 µM |  |
| O=C(CSc1c[nH]c2cc(Br)ccc12)NCc1ccc(Cl)c(Cl)c1 | 8.71 µM | 67.6 µM |  |
| O=C(CSc1c[nH]c2ccccc12)N(Cc1ccccc1)Cc1ccccc1 |  | > 100 µM | inhibition [3]: Dose-Dependent Effect; IC50 [4]: 4.01 µM; IC50 [5]: 3.35 µM; inhibition [6]: Dose-Dependent Effect; Ratio IC50 [7]: 1.2 |
| COc1ccccc1CNC(=O)CSc1c[nH]c2ccc(Br)cc12 | 10.7 µM | > 100 µM |  |
| Cn1cc(SCC(=O)NCc2ccc(C(F)(F)F)cc2)c2ccccc21 |  | > 100 µM | IC50 ([1]; hek293t): Not Active |
| COc1ccccc1CNC(=O)CSc1c[nH]c2c(-c3ccccc3)cccc12 |  | 95.5 µM | inhibition [3]: Dose-Dependent Effect; IC50 [4]: 2.18 µM; IC50 [5]: 1.65 µM; inhibition [6]: Dose-Dependent Effect; Ratio IC50 [7]: 1.32 |
| CN(Cc1ccccc1)C(=O)CSc1c[nH]c2cccc(Br)c12 | 4.73 µM | 25.1 µM |  |
| Cn1cc(SCC(=O)NCc2ccc(Cl)c(Cl)c2)c2ccccc21 | 7.5 µM | > 100 µM |  |
| CN(C)CCOc1ccc(CNC(=O)CSc2c[nH]c3ccccc23)cc1 | 9.08 µM | > 100 µM |  |
| CN(Cc1ccccc1)C(=O)CSc1c[nH]c2c(Br)cccc12 | 20.9 µM | 52.5 µM |  |
| O=C(CSc1c[nH]c2c(Br)cccc12)N(Cc1ccccc1)Cc1ccccc1 | 7.08 µM | > 100 µM |  |
| CN(C)CCOc1ccc(CNC(=O)CSc2cn(C)c3ccccc23)cc1 | 8.91 µM | > 100 µM |  |
| O=C(CSc1c[nH]c2ccccc12)NCc1ccc(C(F)(F)F)cc1 | 7.94 µM | > 100 µM |  |
| C[C@@H](NC(=O)CSc1c[nH]c2ccccc12)c1ccccc1 | 6.68 µM | > 100 µM |  |
| COc1ccccc1CNC(=O)CSc1c[nH]c2cc(Br)ccc12 | 10 µM | > 100 µM |  |
| CCOc1ccccc1CN(OC)C(=O)CSc1c[nH]c2cccc(Br)c12 |  | > 100 µM | Activity [8]: Dose-Dependent Effect; inhibition [3]: Dose-Dependent Effect; IC50 [4]: 1.89 µM; IC50 [9]: > 50 µM; IC50 [5]: 1.11 µM; inhibition [6]: Dose-Dependent Effect; Ratio IC50 [7]: 1.7 |
| O=C(CSc1c[nH]c2ccc(Br)cc12)NCc1ccc(Cl)c(Cl)c1 | 9.77 µM | > 100 µM |  |
| O=C(CSc1c[nH]c2cccc(Br)c12)N(Cc1ccccc1)Cc1ccccc1 |  | 25.7 µM | inhibition [3]: Dose-Dependent Effect; IC50 [4]: 3.85 µM; IC50 [5]: 3.76 µM; inhibition [6]: Dose-Dependent Effect; Ratio IC50 [7]: 1.02 |
| O=C(CSc1c[nH]c2ccccc12)NCc1ccccc1 | 6.81 µM | > 100 µM |  |
| CN(Cc1ccccc1)C(=O)CSc1c[nH]c2ccccc12 |  | > 100 µM | inhibition [3]: Dose-Dependent Effect; IC50 [4]: 5.37 µM; IC50 [5]: 4.55 µM; inhibition [6]: Dose-Dependent Effect; Ratio IC50 [7]: 1.18 |
| Cn1cc(SCC(=O)NCc2ccccc2)c2ccccc21 | 26.9 µM | 95.5 µM |  |
| O=C(CSc1c[nH]c2cccc(Br)c12)NCc1ccc(Cl)c(Cl)c1 | 7.21 µM | > 100 µM |  |
| COc1ccccc1CN(C)C(=O)CSc1c[nH]c2ccccc12 | 7.64 µM | > 100 µM |  |
| CCC(CC)COC(=O)[C@H](C)N[P@](=O)(OC[C@H]1O[C@@](C#N)(c2ccc3c(N)ncnn23)[C@H](O)[C@@H]1O)Oc1ccccc1 |  |  | CC50 at 24 h [10]: > 100 µM; inhibition [6]: Dose-Dependent Effect |
| COc1ccccc1CNC(=O)CSc1c[nH]c2cccc(Br)c12 | 8.71 µM | > 100 µM |  |
| COc1ccccc1CNC(=O)CSc1c[nH]c2c(Br)cccc12 | 7.08 µM | 72.4 µM |  |
| O=C(CSc1c[nH]c2c(Br)cccc12)NCc1ccc(Cl)c(Cl)c1 | 4.55 µM | > 100 µM |  |
| COc1ccccc1CNC(=O)CSc1cn(C)c2ccccc12 | 9.82 µM | > 100 µM |  |
